According to ChEMBL document CHEMBL4364254 (J Med Chem, 2019):
pEC50, pIC50: −log10 of the molar value. Active and inactive are the calls of the source. The rule behind the calls is not given here.

Assays:
Endothelin-1 receptor = Endothelin-1 receptor (Homo sapiens, UniProt P25101); experiment: Displacement of [125I]endothelin-1 from recombinant human ETA receptor after 120 mins by scintillation counting analysis
[1] = biological target: Muscarinic acetylcholine receptor M1 (Homo sapiens, UniProt P11229); experiment: Displacement of [3H]pirenzepine from recombinant human M1 receptor after 60 mins by scintillation counting analysis
Sequence of Muscarinic acetylcholine receptor M1 (P11229 whole entry): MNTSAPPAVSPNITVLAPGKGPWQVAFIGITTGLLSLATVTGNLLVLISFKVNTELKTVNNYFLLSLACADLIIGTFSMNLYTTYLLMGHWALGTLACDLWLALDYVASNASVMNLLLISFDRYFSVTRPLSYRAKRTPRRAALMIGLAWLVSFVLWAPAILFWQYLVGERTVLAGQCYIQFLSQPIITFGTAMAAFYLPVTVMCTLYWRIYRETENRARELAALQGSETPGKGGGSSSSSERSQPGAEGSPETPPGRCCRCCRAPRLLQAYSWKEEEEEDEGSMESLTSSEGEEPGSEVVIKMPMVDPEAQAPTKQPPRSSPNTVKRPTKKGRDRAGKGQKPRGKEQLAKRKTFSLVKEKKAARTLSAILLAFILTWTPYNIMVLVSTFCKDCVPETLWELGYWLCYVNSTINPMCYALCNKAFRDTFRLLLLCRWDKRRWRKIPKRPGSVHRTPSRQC

[2] = biological target: 5-hydroxytryptamine receptor 3A (Homo sapiens, UniProt P46098); experiment: Displacement of [3H]BRL43694 from recombinant human 5HT3 receptor after 120 mins by scintillation counting analysis
Androgen receptor = Androgen receptor (Homo sapiens, UniProt P10275); experiment: Displacement of [3H]methyltrienolone from recombinant human AR after 1440 mins by scintillation counting analysis
Sequence of Androgen receptor (P10275 whole entry): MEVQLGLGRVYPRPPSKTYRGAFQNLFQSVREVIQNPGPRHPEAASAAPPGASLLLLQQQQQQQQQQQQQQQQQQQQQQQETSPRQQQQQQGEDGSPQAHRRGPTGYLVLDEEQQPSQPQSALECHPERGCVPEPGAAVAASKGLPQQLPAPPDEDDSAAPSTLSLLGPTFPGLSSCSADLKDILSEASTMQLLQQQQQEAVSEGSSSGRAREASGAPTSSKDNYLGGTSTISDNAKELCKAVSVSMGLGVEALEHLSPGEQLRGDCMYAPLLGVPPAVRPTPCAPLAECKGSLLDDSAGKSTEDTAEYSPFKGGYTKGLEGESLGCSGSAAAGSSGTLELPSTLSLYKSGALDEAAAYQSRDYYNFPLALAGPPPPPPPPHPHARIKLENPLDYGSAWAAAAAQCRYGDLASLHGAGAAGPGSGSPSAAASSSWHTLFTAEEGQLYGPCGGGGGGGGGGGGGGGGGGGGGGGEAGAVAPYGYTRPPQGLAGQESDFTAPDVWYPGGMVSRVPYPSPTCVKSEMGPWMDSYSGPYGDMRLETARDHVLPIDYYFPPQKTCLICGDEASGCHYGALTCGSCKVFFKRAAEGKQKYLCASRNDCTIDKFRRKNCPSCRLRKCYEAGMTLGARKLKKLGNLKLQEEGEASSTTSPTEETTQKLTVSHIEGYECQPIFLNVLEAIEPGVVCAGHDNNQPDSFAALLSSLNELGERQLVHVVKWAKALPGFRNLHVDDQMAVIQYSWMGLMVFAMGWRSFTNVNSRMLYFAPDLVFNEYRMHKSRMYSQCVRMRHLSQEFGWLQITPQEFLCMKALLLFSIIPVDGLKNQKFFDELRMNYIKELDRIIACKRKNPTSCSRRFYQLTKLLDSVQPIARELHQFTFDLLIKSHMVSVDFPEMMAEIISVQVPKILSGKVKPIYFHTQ

[3] = biological target: Kappa-type opioid receptor (Homo sapiens, UniProt P41145); experiment: Displacement of [3H]U69593 from recombinant human KOR after 60 mins by scintillation counting analysis
[4] = biological target: Sodium-dependent noradrenaline transporter (Homo sapiens, UniProt P23975); experiment: Displacement of [3H]nisoxetine from recombinant human norepinephrine transporter after 120 mins by scintillation counting analysis
[5] = biological target: Muscarinic acetylcholine receptor M2 (Homo sapiens, UniProt P08172); experiment: Displacement of [3H]AF-DX 384 from recombinant human M2 receptor after 60 mins by scintillation counting analysis
[6] = biological target: Prostaglandin G/H synthase 1 (Homo sapiens, UniProt P23219); experiment: Activity at human recombinant COX1 using arachidonic acid as substrate measured after 3 mins by ADHP reagent based fluorescence assay
Sequence of Prostaglandin G/H synthase 1 (P23219 whole entry): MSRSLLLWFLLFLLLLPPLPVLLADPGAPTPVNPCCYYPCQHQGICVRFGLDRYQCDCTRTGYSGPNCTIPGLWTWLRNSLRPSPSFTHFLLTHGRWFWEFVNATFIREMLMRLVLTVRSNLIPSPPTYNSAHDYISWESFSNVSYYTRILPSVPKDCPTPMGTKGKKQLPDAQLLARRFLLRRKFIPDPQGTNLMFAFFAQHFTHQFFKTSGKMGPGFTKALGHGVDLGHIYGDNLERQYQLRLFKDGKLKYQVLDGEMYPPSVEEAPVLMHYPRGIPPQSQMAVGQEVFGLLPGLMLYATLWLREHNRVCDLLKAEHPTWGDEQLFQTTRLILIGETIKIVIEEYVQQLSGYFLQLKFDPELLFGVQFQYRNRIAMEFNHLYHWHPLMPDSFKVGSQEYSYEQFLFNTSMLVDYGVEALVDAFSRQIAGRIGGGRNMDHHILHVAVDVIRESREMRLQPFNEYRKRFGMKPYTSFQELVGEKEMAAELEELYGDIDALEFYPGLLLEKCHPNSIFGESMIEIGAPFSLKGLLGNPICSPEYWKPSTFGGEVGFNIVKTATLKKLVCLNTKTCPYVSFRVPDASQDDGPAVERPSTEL

[7] = biological target: cGMP-inhibited 3',5'-cyclic phosphodiesterase 3A (Homo sapiens, UniProt Q14432); experiment: Activity at human recombinant PDE3A using [3H]cAMP as substrate measured after 15 mins by scintillation counting analysis
Adenosine receptor A2a = Adenosine receptor A2a (Homo sapiens, UniProt P29274); experiment: Displacement of [3H]CGS21680 from recombinant human adenosine A2A receptor after 120 mins by scintillation counting analysis
[8] = biological target: Amine oxidase [flavin-containing] A (Rattus norvegicus, UniProt P21396); experiment: Displacement of [3H]Ro41-1049 from rat brain MAOA after 60 mins by scintillation counting analysis
Sequence of Amine oxidase [flavin-containing] A (P21396 whole entry): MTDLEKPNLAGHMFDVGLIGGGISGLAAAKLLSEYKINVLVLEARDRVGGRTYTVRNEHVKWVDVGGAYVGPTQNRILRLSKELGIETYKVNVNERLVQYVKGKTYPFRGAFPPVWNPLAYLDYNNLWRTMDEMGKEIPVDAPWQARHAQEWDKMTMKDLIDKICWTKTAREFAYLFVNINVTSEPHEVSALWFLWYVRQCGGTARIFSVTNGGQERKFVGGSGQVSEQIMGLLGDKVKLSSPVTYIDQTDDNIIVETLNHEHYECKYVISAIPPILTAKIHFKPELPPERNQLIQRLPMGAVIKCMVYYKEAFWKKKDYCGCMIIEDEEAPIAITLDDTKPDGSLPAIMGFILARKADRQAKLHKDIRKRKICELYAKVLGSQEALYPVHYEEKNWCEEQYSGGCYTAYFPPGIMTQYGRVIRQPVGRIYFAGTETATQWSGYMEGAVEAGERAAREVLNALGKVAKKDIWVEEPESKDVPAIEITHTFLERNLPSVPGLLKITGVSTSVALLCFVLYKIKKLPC

[9] = biological target: Muscarinic acetylcholine receptor M3 (Homo sapiens, UniProt P20309); experiment: Displacement of [3H]4-DAMP from recombinant human M3 receptor after 60 mins by scintillation counting analysis
[10] = biological target: Beta-2 adrenergic receptor (Homo sapiens, UniProt P07550); experiment: Displacement of [3H](-)CGP12177 from recombinant human beta2 adrenergic receptor after 120 mins by scintillation counting analysis
Mus musculus = experiment: Anti-hepatosteatosis activity in ethanol-induced C57BL/6 mouse model of hepatic steatosis assessed as reduction in hepatic lipid accumulation at 0.03 to 0.3 mg/kg, po administered once daily via gavage for last 2 weeks of study measured post-last dose by oil red O staining-based light microscopic analysis; type: functional, organism-based
How it was run: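 Female C57BL/6J mice (9 weeks old, 19–21 g) were kept on Lieber–DeCarli liquid diet, with ethanol raised from 1 to 5% (v/v) over 15 d and then held for 4 weeks, pair-fed. Dosing was 0.03, 0.1 or 0.3 mg/kg by oral gavage once daily for the last 2 weeks, in 0.5% Na-CMC/1% NMP/0.3% Tween 80. Read-outs were Oil Red O on 10 μm liver sections imaged at 10× and liver weight normalized to brain weight. n = 6–10 per group; t test versus ethanol + vehicle.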

[11] = biological target: Voltage-dependent L-type calcium channel subunit alpha-1C (Rattus norvegicus, UniProt P22002); experiment: Displacement of [3H]nitrendipine from rat brain Cav1.2 dihydropyridine site after 90 mins by scintillation counting analysis
[12] = Displacement of [125I]alpha-dendrotoxin from rat brain voltage-gated potassium ion channel after 60 mins by scintillation counting analysis
[13] = biological target: Tyrosine-protein kinase Lck (Homo sapiens, UniProt P06239); experiment: Activity at recombinant human LCK using Ulight-Poly GAT[EAY(1:1:1)]n as substrate measured after 10 mins by LANCE assay
[14] = biological target: Beta-1 adrenergic receptor (Homo sapiens, UniProt P08588); experiment: Displacement of [3H](-)CGP12177 from recombinant human beta1 adrenergic receptor after 60 mins by scintillation counting analysis
Sequence of Beta-1 adrenergic receptor (P08588 whole entry): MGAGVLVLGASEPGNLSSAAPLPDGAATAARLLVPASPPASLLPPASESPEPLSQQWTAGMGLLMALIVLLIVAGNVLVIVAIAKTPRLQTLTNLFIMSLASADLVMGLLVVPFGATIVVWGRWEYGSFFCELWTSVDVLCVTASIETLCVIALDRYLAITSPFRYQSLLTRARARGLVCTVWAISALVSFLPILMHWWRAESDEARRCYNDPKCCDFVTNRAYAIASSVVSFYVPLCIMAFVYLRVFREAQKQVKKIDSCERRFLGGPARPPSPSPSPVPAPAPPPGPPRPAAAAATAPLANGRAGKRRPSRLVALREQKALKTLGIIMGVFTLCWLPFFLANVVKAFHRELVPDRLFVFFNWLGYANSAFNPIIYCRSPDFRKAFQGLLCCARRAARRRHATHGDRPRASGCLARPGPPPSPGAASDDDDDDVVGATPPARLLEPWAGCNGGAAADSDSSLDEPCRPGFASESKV

[15] = biological target: Delta-type opioid receptor (Homo sapiens, UniProt P41143); experiment: Displacement of [3H]DADLE from recombinant human DOR after 60 mins by scintillation counting analysis
[16] = biological target: Sodium-dependent dopamine transporter (Homo sapiens, UniProt Q01959); experiment: Displacement of [3H]BTCP from recombinant human dopamine transporter after 120 mins by scintillation counting analysis
Sequence of Sodium-dependent dopamine transporter (Q01959 whole entry): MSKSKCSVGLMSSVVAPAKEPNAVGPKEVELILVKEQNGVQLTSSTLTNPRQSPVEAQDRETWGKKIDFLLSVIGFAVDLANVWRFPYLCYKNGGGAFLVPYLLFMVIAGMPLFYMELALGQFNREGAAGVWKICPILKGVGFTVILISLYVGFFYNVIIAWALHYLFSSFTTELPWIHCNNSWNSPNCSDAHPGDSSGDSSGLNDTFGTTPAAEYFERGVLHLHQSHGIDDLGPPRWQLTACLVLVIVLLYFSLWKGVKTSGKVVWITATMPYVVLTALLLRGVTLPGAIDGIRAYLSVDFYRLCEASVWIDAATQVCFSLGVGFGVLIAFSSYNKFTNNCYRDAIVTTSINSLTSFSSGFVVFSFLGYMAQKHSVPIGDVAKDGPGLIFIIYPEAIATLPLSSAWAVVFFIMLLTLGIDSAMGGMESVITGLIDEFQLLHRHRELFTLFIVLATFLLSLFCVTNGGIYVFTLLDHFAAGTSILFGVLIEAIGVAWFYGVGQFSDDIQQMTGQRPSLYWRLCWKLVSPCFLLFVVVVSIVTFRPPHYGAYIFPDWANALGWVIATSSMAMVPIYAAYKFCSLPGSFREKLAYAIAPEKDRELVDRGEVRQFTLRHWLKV

[17] = Displacement of [3H]batrachotoxinin from rat brain voltage-gated sodium ion channel site 2 after 60 mins by scintillation counting analysis
Mu-type opioid receptor = Mu-type opioid receptor (Homo sapiens, UniProt P35372); experiment: Displacement of [3H]DAMGO from recombinant human MOR after 120 mins by scintillation counting analysis
[18] = biological target: Alpha-2A adrenergic receptor (Homo sapiens, UniProt P08913); experiment: Displacement of [3H]RX 821002 from recombinant human alpha 2A adrenoceptor after 60 mins by scintillation counting analysis
[19] = biological target: 5-hydroxytryptamine receptor 2A (Homo sapiens, UniProt P28223); experiment: Displacement of [125I](+/-)DOI from recombinant human 5HT2A receptor after 60 mins by scintillation counting analysis
Sequence of 5-hydroxytryptamine receptor 2A (P28223 whole entry): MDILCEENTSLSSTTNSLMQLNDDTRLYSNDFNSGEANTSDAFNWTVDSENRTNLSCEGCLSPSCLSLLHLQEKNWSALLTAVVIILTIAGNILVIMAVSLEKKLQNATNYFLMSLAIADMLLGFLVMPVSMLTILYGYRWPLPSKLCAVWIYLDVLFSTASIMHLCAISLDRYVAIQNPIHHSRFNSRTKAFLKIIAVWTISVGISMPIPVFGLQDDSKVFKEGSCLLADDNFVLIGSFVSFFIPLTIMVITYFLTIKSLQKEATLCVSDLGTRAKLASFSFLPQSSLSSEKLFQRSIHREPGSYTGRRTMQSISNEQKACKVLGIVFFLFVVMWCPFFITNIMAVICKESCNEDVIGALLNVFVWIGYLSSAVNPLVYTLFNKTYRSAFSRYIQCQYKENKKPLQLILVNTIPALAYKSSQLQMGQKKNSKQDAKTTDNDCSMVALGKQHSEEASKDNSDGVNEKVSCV

[20] = biological target: 3',5'-cyclic-AMP phosphodiesterase 4D (Homo sapiens, UniProt Q08499); experiment: Activity at human recombinant PDE4D2 using [3H]cAMP as substrate measured after 20 mins by scintillation counting analysis
Sequence of 3',5'-cyclic-AMP phosphodiesterase 4D (Q08499 whole entry): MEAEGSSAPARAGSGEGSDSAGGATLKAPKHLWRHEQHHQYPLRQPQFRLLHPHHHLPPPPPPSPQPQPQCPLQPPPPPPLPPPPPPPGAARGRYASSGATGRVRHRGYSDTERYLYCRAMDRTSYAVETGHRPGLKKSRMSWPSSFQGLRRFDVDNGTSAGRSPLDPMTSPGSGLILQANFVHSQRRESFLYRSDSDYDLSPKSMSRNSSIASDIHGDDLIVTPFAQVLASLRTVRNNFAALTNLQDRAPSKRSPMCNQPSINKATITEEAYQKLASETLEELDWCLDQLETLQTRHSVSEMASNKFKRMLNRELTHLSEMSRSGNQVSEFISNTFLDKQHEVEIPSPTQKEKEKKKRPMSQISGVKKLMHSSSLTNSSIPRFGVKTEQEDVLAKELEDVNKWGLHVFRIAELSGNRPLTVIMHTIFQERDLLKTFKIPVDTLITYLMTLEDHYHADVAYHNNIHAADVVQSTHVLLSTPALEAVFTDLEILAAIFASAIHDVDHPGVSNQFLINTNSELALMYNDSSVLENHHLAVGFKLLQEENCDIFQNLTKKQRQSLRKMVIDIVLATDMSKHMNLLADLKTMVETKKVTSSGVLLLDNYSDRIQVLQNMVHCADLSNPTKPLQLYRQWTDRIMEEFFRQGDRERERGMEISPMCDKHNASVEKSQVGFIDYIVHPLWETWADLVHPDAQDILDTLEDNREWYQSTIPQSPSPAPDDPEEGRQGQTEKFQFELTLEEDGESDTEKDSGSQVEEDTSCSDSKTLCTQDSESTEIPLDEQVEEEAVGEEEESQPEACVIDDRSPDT

Cytochrome P450 3A4 = Cytochrome P450 3A4 (Homo sapiens, UniProt P08684); experiment: Induction of CYP3A4 in human HepaRG cells at 10 uM measured after 24 hrs by qRT-PCR analysis relative to rifampicin; type: ADME, cell-based; conditions: hepatocytes
How it was run: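 Cryopreserved HepaRG cells were plated on collagen I in Williams' E medium with GlutaMAX. Positive controls were omeprazole 50 μM (CYP1A2), phenobarbital 1 mM (CYP2B6) and rifampicin 10 μM (CYP3A4). mRNA was read by TaqMan qPCR with GAPDH as reference, using ΔΔCt, and expressed as % of the positive control.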

[21] = biological target: 5-hydroxytryptamine receptor 2B (Homo sapiens, UniProt P41595); experiment: Displacement of [125I](+/-)DOI from recombinant human 5HT2B receptor after 60 mins by scintillation counting analysis

Q: With `O=C(Nc1ccc(OC(F)F)nc1)NC1CCN(c2ncnc3c2nc(-c2ccccc2Cl)n3-c2ccc(Cl)cc2)CC1` as the compound, how does the pEC50 (Endothelin-1 receptor) read?
A: Its pEC50 is < 5.00.

Q: And the pIC50 (Endothelin-1 receptor)?
A: Its pIC50 is < 5.00.

Q: What about the pEC50 [1] of the same compound?
A: The pEC50 was < 5.00.

Q: What about the pIC50 [1] of the same compound?
A: The pIC50 was < 5.00.

Q: What about the pEC50 [2] of the same compound?
A: The pEC50 was < 5.00.

Q: What about the pIC50 [2] of the same compound?
A: The pIC50 was < 5.00.

Q: What about the pEC50 (Androgen receptor) of the same compound?
A: Its pEC50 is < 5.00.

Q: What about the pIC50 (Androgen receptor) of the same compound?
A: Its pIC50 is < 5.00.

Q: What about the pEC50 [3] of the same compound?
A: Its pEC50 is < 5.00.

Q: And the pIC50 [3]?
A: Its pIC50 is < 5.00.

Q: And the pEC50 [4]?
A: The pEC50 was < 5.00.

Q: And the pIC50 [4]?
A: Its pIC50 is < 5.00.

Q: And the pEC50 [5]?
A: Its pEC50 is < 5.00.

Q: And the pIC50 [5]?
A: Its pIC50 is < 5.00.

Q: What about the pEC50 [6] of the same compound?
A: Its pEC50 is < 5.00.

Q: What about the pIC50 [6] of the same compound?
A: Its pIC50 is < 5.00.

Q: What about the pEC50 [7] of the same compound?
A: Its pEC50 is < 5.00.

Q: What about the pIC50 [7] of the same compound?
A: Its pIC50 is < 5.00.

Q: And the pEC50 (Adenosine receptor A2a)?
A: Its pEC50 is < 5.00.

Q: What about the pIC50 (Adenosine receptor A2a) of the same compound?
A: Its pIC50 is < 5.00.

Q: And the pEC50 [8]?
A: Its pEC50 is < 5.00.

Q: What about the pIC50 [8] of the same compound?
A: Its pIC50 is < 5.00.

Q: What about the pEC50 [9] of the same compound?
A: Its pEC50 is < 5.00.

Q: And the pIC50 [9]?
A: The pIC50 was < 5.00.

Q: What about the pEC50 [10] of the same compound?
A: The pEC50 was < 5.00.

Q: And the pIC50 [10]?
A: The pIC50 was < 5.00.

Q: And the Activity (Mus musculus)?
A: The Activity was “Active”.

Q: What about the pEC50 [11] of the same compound?
A: The pEC50 was < 5.00.

Q: And the pIC50 [11]?
A: Its pIC50 is < 5.00.

Q: And the pEC50 [12]?
A: The pEC50 was < 5.00.

Q: And the pIC50 [12]?
A: The pIC50 was < 5.00.

Q: What about the pEC50 [13] of the same compound?
A: Its pEC50 is < 5.00.

Q: What about the pIC50 [13] of the same compound?
A: Its pIC50 is < 5.00.

Q: And the pEC50 [14]?
A: Its pEC50 is < 5.00.

Q: And the pIC50 [14]?
A: The pIC50 was < 5.00.

Q: And the pEC50 [15]?
A: Its pEC50 is < 5.00.

Q: And the pIC50 [15]?
A: The pIC50 was < 5.00.

Q: What about the pEC50 [16] of the same compound?
A: Its pEC50 is < 5.00.

Q: And the pIC50 [16]?
A: The pIC50 was < 5.00.

Q: What about the pEC50 [17] of the same compound?
A: Its pEC50 is < 5.00.

Q: And the pIC50 [17]?
A: The pIC50 was < 5.00.

Q: And the pEC50 (Mu-type opioid receptor)?
A: Its pEC50 is < 5.00.

Q: And the pIC50 (Mu-type opioid receptor)?
A: The pIC50 was < 5.00.

Q: What about the pEC50 [18] of the same compound?
A: The pEC50 was < 5.00.

Q: What about the pIC50 [18] of the same compound?
A: Its pIC50 is < 5.00.

Q: And the pEC50 [19]?
A: The pEC50 was < 5.00.

Q: And the pIC50 [19]?
A: The pIC50 was < 5.00.

Q: And the pEC50 [20]?
A: The pEC50 was < 5.00.

Q: What about the pIC50 [20] of the same compound?
A: The pIC50 was < 5.00.

Q: And the Activity (Cytochrome P450 3A4)?
A: The Activity was < 10%.

Q: What about the pEC50 [21] of the same compound?
A: Its pEC50 is < 5.00.

Q: And the pIC50 [21]?
A: The pIC50 was < 5.00.
